Screening results: PubChem, several laboratories
SF1 activator: activators of human SF-1, primary screen, cell-based, CHO-K1, Gal4-SF-1 LBD, luciferase luminescence; Steroidogenic factor 1 (Homo sapiens), Q13285; CHO-K1 Gal4-SF-1 LBD luciferase reporter; % increase over DMSO SF-1-specific signal; activation, % at 10 µM; 65,000 compounds, 1.9% hits; AID 522, 2006;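 active means activation above the mean activation of all tested compounds plus 3 SD, cut at about 50% in these data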
Target sequence (Q13285 whole entry, looked up, the tested form may be a part): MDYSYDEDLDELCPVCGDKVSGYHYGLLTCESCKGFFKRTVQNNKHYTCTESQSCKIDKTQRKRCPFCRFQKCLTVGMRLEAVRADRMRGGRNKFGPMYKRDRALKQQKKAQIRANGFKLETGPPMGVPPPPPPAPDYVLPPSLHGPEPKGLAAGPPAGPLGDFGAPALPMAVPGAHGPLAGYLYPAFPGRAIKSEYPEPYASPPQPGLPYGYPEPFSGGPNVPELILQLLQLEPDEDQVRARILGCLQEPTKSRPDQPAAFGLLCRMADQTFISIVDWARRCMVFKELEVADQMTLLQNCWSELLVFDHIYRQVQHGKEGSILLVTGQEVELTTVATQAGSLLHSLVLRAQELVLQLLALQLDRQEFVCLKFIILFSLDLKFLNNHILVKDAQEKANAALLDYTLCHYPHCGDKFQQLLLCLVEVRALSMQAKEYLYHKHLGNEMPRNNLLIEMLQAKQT
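Assay system: CHO-K1 cells co-transfected with Gal4 DBD–human SF-1 LBD, 5xGal4 luciferase reporter; doses: 10 µM only; incubation: 20 h compound exposure at 37 °C after 1 h cell settling; signal: luciferase light emission; evaluation: percent activation versus DMSO; repeats: one test per compound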
S1P3 ag: human S1P3 receptor agonists, primary screen, cell-based, primary and confirmation, NFAT-BLA reporter. 60,000 compounds, 0.1% hits. S1P3 NFAT-BLA reporter cells, agonism, FRET ratio; relative to 1 µM S1P, basal subtracted. Sphingosine 1-phosphate receptor 3 (Homo sapiens), Q99500. activation, % at 4.5 µM. AID 373, 2006;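 active means activation above the screen-wide mean plus 3 SD, cut at about 4.5% in these data, passing the limit was not always enough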
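Assay system: stable CHO line with human S1P3, Gα16, NFAT-BLA reporter; Detection: FRET β-lactamase substrate fluorescence, excitation 405 nm, 460/535 nm emission ratio, background-subtracted; Read-out: percent activation versus median 1 µM S1P response, basal-subtracted, per plate; Incubation: cells plated overnight, compound 4 h 37 °C, substrate 2 h RT.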
M1 antag: antagonists of rat M1 muscarinic receptor. B-score at 10 µM. CHO-M1 cells, Fluo-4 calcium, ACh EC80 antagonist mode; hits give low values. AID 628, 2007. 64,000 compounds, 3.4% hits;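 active means calcium fluorescence response, raw or row-and-column corrected B-score, differing from the plate sample mean either way at a set confidence level, mostly lower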
S1P1 ag-PAM: S1P1 agonists and agonism potentiators, primary screen, cell-based, primary and confirmation screens, CRE-bla reporter; S1P1 CRE-bla cells, forskolin, beta-lactamase FRET, potentiator mode; S1P1 agonist co-added at EC20, 2 nM; 100% = saturating reference agonist, 0% = basal; 56,000 compounds, 0.57% hits; activation, % at 9.5 µM;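 active means activation above a cutoff set at the mean activation of all tested compounds plus 3 SD, cut at about 54% in these data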;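 further: forskolin at 4 µM as EC80 and the EC20 agonist is SEW2871; 100% = SEW2871 at its EC100 plus forskolin at EC80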
RORa activator: activators of orphan receptor RORA, primary screen, cell-based, luminescence. Nuclear receptor ROR-alpha (Homo sapiens), P35398. CHO-K1 Gal4-RORA LBD luciferase reporter; percent increase over mock-subtracted basal signal. activation, % at 10 µM. 65,000 compounds, 1.5% hits. AID 560, 2006;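 active means activation above the mean of all tested compounds plus 3 SD, cut at about 49% in these data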;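 further: 0% = DMSO-treated RORA cells and 100% = added signal equal to DMSO minus mock-transfected cells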
M1 ag: M1 muscarinic receptor agonists, primary screen, CHO-M1 cells, Fluo-4 calcium, agonist mode. 64,000 compounds, 3% hits. Fluo-4 calcium fluorescence; hits give high values. B-score at 10 µM. AID 626, 2007. Muscarinic acetylcholine receptor M1;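 active means fluorescence rise, raw or as B-score row- and column-corrected plate score, outside the 99.7% band of its plate's samples, either direction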
M1 ag confirm: rat M1 muscarinic receptor agonists, confirmation, CHO-M1 cells, Fluo-4 calcium, duplicate retest; shares compounds with M1 ag; Fluo-4 calcium fluorescence, agonist mode; actives lie on both sides; fluorescence change (max-min) at 10 µM; 1,700 compounds, 19% hits;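 active means fluorescence change differs from the solvent-only DMSO control mean at a set confidence level in both duplicate runs; inconclusive means differs from solvent-only control mean in just one of two runs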;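 further: an EC20 dose of acetylcholine follows compound addition during the same imaging run; raw fluorescence intensity difference in instrument units with no normalization to controls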
M4 ag counter: agonist activity at rat M4 receptor, confirmation, counter-screen for M1 allosteric modulator project, cell-based, agonist mode; 1,700 compounds, 9% hits; shares compounds with M1 ag; fluorescence change (max-min) at 10 µM; AID 1741, 2009; CHO M4/Gqi5 cells, Fluo-4 calcium fluorescence; actives lie on both sides;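 active means fluorescence change differing from the plate's solvent-only control wells at 99.7% confidence in both duplicates, whether higher or lower; inconclusive means differs from solvent controls in only one of two duplicates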
* = called active by the depositor. An excerpt weighted towards active compounds, which were near 8.8% of everything screened.

What do the screens show for `CCn1c(=O)cc(OCC(=O)NCCCN2CC(C)CC(C)C2)c2ccccc21` (stereo not given)?
SF1 activator: -9; S1P3 ag: 0; M1 antag: -0.73; S1P1 ag-PAM: -40; RORa activator: -13; M1 ag: 2.2*; M1 ag confirm: inconclusive; M4 ag counter: inconclusive

Results for CCOC(=O)c1ccc(N2C(=O)c3n[nH]c(C)c3C2c2ccco2)cc1 (stereo not given) ?
SF1 activator: -6; S1P3 ag: -1; M1 antag: 0.58; S1P1 ag-PAM: -14; RORa activator: -4; M1 ag: 0.18

What do the screens show for `Cc1nnc(SC(C)C(=O)Nc2ccc(S(=O)(=O)N3CCCCCC3)cc2)s1` (stereo not given)?
SF1 activator: 4; S1P3 ag: 1; M1 antag: 0.053; S1P1 ag-PAM: 16; RORa activator: -4; M1 ag: -2.5*; M1 ag confirm: inconclusive; M4 ag counter: inconclusive

How did COc1ccc(-c2cc(C(F)(F)F)n3nc(C(=O)Nc4cc(C)on4)cc3n2)cc1OC do in these assays?
SF1 activator: -1; S1P3 ag: -1; M1 antag: -0.43; RORa activator: -1; M1 ag: 24*; M1 ag confirm: 179*; M4 ag counter: 53

What do the screens show for `COc1ccccc1CCNC(=O)c1cnn2c(C(F)F)cc(C)nc12`?
SF1 activator: -19; S1P3 ag: -1; M1 antag: -0.53; S1P1 ag-PAM: -5; RORa activator: 2; M1 ag: 2.5*; M1 ag confirm: -9.9; M4 ag counter: -34

What do the screens show for `CCCN1C2CCCC1CC(NC(=O)c1ccccc1)C2` (stereo not given)?
SF1 activator: 10; S1P3 ag: -1; M1 antag: -2.5; S1P1 ag-PAM: 4; RORa activator: -7; M1 ag: -0.094

What do the screens show for `CC(C)(C)NC(=O)c1cccc(NC(=O)c2ccc(NC(=O)c3ccco3)cc2)c1`?
SF1 activator: 2; S1P3 ag: 0; M1 antag: -1.1; S1P1 ag-PAM: -4; RORa activator: -3; M1 ag: 1.3

How did CCc1nnc(NS(=O)(=O)c2ccc(N3C(=O)C4CC=C(Cl)CC4C3=O)cc2)s1 (stereo not given) do in these assays?
SF1 activator: 28; S1P3 ag: 0; M1 antag: 0.31; RORa activator: 6; M1 ag: -0.67

Results for CC1CCCC(C)N1CCNC(=O)C1CCN(S(=O)(=O)N2CCCCC2)CC1 (stereo not given) ?
SF1 activator: -2; S1P3 ag: -1; M1 antag: -1.3; S1P1 ag-PAM: 5; RORa activator: 6; M1 ag: -0.57

Results for CCn1c(=O)n(CC)c2cc(S(=O)(=O)N3CCc4ccccc43)ccc21 ?
SF1 activator: -2; S1P3 ag: -1; M1 antag: 0.42; RORa activator: -3; M1 ag: 2.6*; M1 ag confirm: -6.5; M4 ag counter: -35

Results for CCN=C1SC(C(=O)NCCc2ccccc2)CC(=O)N1CC (stereo not given) ?
SF1 activator: -16; S1P3 ag: 0; M1 antag: -1.2; S1P1 ag-PAM: -25; RORa activator: 14; M1 ag: 4.8*; M1 ag confirm: inconclusive; M4 ag counter: -26

What do the screens show for `Cc1nnc(NC(=O)C2CCCO2)s1` (stereo not given)?
SF1 activator: -11; S1P3 ag: -1; M1 antag: -0.18; S1P1 ag-PAM: -20; RORa activator: -9; M1 ag: -0.45

What do the screens show for `CN1CCN(C(=O)CSc2nc(-c3cccs3)cc(-c3cccs3)c2C#N)CC1`?
SF1 activator: 0; S1P3 ag: -1; M1 antag: -1.1; S1P1 ag-PAM: 67*; RORa activator: 0; M1 ag: 5.7*; M1 ag confirm: -1.4; M4 ag counter: -16

What do the screens show for `COc1cc(NC(=O)c2ccccc2)c(OC)cc1NC(=O)CN1CCN(c2ccccn2)CC1`?
SF1 activator: 5; S1P3 ag: -1; M1 antag: -0.075; S1P1 ag-PAM: -31; RORa activator: 14; M1 ag: 5.9*; M1 ag confirm: -8.2; M4 ag counter: -36

Results for O=C(CC1SC(=Nc2ccccc2)N(CCCO)C1=O)Nc1ccc(Cl)cc1 (stereo not given) ?
SF1 activator: 12; M1 antag: -0.89; RORa activator: 13; M1 ag: 4.4*; M1 ag confirm: -4.6; M4 ag counter: inconclusive

How did COc1ccc2c(c1)CCc1c(C(=O)NCCCn3ccnc3)noc1-2 do in these assays?
SF1 activator: 6; S1P3 ag: 0; M1 antag: -0.57; S1P1 ag-PAM: -17; RORa activator: 4; M1 ag: -0.17

How did COc1cc(C2CC(=O)Nc3ccccc3S2)cc(OC)c1OC (stereo not given) do in these assays?
SF1 activator: 9; M1 antag: -1.5; RORa activator: -10; M1 ag: 5.9*; M1 ag confirm: -7.2; M4 ag counter: inconclusive

How did Cc1nn(C)c(C)c1NC(=O)CCSc1nc(-c2ccco2)cc(C(F)(F)F)n1 do in these assays?
SF1 activator: 4; S1P3 ag: -1; M1 antag: -3.7*; S1P1 ag-PAM: -12; RORa activator: 12; M1 ag: 34*; M1 ag confirm: -8.3; M4 ag counter: -32

Results for CCOC(=O)C1=C(C)NC(C)=C(C(=O)OCC)C1c1ccc(OC)cc1 ?
SF1 activator: 6; S1P3 ag: 0; M1 antag: -0.018; S1P1 ag-PAM: -13; RORa activator: -13; M1 ag: 1.9*; M1 ag confirm: 1.3; M4 ag counter: -23

How did COC(=O)Cn1c(=O)c2c(nc3n2CC(C)CN3c2ccc(C)c(C)c2)n(C)c1=O (stereo not given) do in these assays?
SF1 activator: -14; S1P3 ag: 0; M1 antag: 0.27; S1P1 ag-PAM: -22; RORa activator: -8; M1 ag: 0.3
